Test [1] is described as follows: Apparent antagonist activity determined by measuring the ability to inhibit stimulation of [35S]GTP-gamma-S, binding to opioid receptor delta 1 in guinea pig caudate membranes. On the technique in general: GTPγS resists hydrolysis and so accumulates on activated G proteins.
Test [2] deals with Kappa-type opioid receptor (Cavia porcellus, UniProt P41144). The experiment in a line: Apparent binding affinity of compound was determined by antagonism towards Opioid receptor kappa 1 in [35S]GTP-gamma-S, binding assay in guinea pig caudate.
Sequence of Kappa-type opioid receptor (P41144 whole entry): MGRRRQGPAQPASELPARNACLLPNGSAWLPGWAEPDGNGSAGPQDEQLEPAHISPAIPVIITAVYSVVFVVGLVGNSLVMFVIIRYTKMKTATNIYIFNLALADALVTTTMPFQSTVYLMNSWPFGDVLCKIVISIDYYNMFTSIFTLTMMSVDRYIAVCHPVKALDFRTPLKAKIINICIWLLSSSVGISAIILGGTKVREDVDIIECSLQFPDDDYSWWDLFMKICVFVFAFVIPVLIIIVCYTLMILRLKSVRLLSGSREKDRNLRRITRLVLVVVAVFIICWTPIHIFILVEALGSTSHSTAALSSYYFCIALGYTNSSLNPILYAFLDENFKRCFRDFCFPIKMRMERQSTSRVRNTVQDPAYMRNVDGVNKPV
Test [3] has as its target T1, Mu-type opioid receptor (Cavia porcellus, UniProt P97266). The experiment in a line: Apparent binding affinity of compound was determined by antagonism towards Opioid receptor mu 1 in [35S]GTP-gamma-S, binding assay in guinea pig caudate.
The nature of test [4]: Inhibitory concentration required for 50% inhibition of antagonism towards opioid receptor delta 1 in [35S]GTP-gamma-S, binding assay in guinea pig caudate.
In test [5] the target is T1, Mu-type opioid receptor. The experiment in a line: Agonistic activity towards Opioid receptor mu 1 was determined in [35S]GTP-gamma-S, binding assay in guinea pig caudate. The procedure, abridged: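 Guinea pig caudate membranes (10-20 µg protein) incubated 3 h at 22 °C in Tris-HCl pH 7.4 containing 100 mM NaCl, 10 mM MgCl2, 1 mM EDTA, 100 µM GDP and 0.05-0.1 nM [35S]GTP-γ-S, then filtered and counted. Nonspecific binding defined with 10 µM GTP-γ-S. Site isolation used CTAP, nor-BNI, NTI or TIPP. […] Three experiments pooled; logistic fit.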

A value given as a limit tells only on which side of the number the result lay.

T1 sequence (P97266 whole entry): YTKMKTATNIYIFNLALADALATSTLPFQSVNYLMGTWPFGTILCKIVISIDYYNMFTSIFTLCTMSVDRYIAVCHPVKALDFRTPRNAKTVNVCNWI

Regarding `Oc1ccc2c3c1OC1c4ncc(-c5ccc(Cl)cc5)cc4C[C@@]4(O)[C@@H](C2)N(CC2CC2)CC[C@]314` (stereo partly drawn) [5'-(Chlorophenyl)-17-(cyclopropylmethyl) -6,7-didehydro-3,14-dihydroxy-4,5alpha-epoxypyrido-[2',3':6,7]morphinan], in test [1], the Ki was found to be 0.18 nM. On to `CN1CC[C@]23c4c5ccc(O)c4O[C@H]2c2ncc(-c4ccc(Cl)cc4)cc2C[C@@]3(O)C1C5` [6-(4-chlorophenyl)-19-methyl-(2S,10R)-11-oxa-8,19-diazahexacyclo[10.9.1.01,10.02,18.04,9.016,22]docosa-4(9),5,7,12,14,16(22)-hexaene-2,13-diol], for which the Ki in test [2] is 767 nM; at Mu-type opioid receptor [3], greater than 1000 nM. As to `CN1CC[C@]23c4c5ccc(O)c4O[C@H]2c2ncc(-c4ccccc4)cc2C[C@@]3(O)C1C5` [19-methyl-6-phenyl-(2S,10R)-11-oxa-8,19-diazahexacyclo[10.9.1.01,10.02,18.04,9.016,22]docosa-4(9),5,7,12,14,16(22)-hexaene-2,13-diol], the concentration for half-maximal inhibition (IC50) (commonly the concentration that inhibits the measured activity by half) in test [4] stood at 920 nM. For the compound `CN1CC[C@]23c4c5ccc(O)c4O[C@H]2c2ncccc2C[C@H]3C1C5` [19-methyl-(2R,10R)-11-oxa-8,19-diazahexacyclo[10.9.1.01,10.02,18.04,9.016,22]docosa-4(9),5,7,12,14,16(22)-hexaen-13-ol], the Ki in test [1] came to 595 nM. As for `C[C@@H](NC(=O)[C@@H](N)Cc1ccc(O)cc1)C(=O)NCC(=O)N(C)[C@@H](Cc1ccccc1)C(=O)NCCO` [[tyrosyl-3,5-3H(N)]-D-Ala2-Mephe4-glyol5-enkephalin], the response at Mu-type opioid receptor [5] was half-maximal at 414 nM (EC50). Turning to `CN1CC[C@]23c4c5ccc(O)c4O[C@H]2c2ncc(-c4ccc(Cl)c(Cl)c4)cc2C[C@H]3C1C5` [6-(3,4-dichlorophenyl)-19-methyl-(2R,10R)-11-oxa-8,19-diazahexacyclo[10.9.1.01,10.02,18.04,9.016,22]docosa-4(9),5,7,12,14,16(22)-hexaen-13-ol], the IC50 in test [4] turned out to be 74 nM. In the case of `Oc1ccc2c3c1O[C@H]1c4ncc(-c5ccc(Cl)cc5)cc4C[C@H]4C(C2)N(CC2CC2)CC[C@]314` [6-(4-chlorophenyl)-19-cyclopropylmethyl-(2R,10R)-11-oxa-8,19-diazahexacyclo[10.9.1.01,10.02,18.04,9.016,22]docosa-4(9),5,7,12,14,16(22)-hexaen-13-ol], the Ki in test [1] came to 1.6 nM.

In test [4], `CN1CC[C@]23c4c5ccc(O)c4O[C@H]2c2ncc(-c4ccc(Br)cc4)cc2C[C@H]3C1C5` [6-(4-bromophenyl)-19-methyl-(2R,10R)-11-oxa-8,19-diazahexacyclo[10.9.1.01,10.02,18.04,9.016,22]docosa-4(9),5,7,12,14,16(22)-hexaen-13-ol] returned an IC50 of 55 nM. In other words, the double-digit nanomolar range. As for `CN1CC[C@]23c4c5ccc(O)c4O[C@H]2c2ncc(-c4ccc(Cl)cc4)cc2C[C@H]3C1C5` [6-(4-chlorophenyl)-19-methyl-(2R,10R)-11-oxa-8,19-diazahexacyclo[10.9.1.01,10.02,18.04,9.016,22]docosa-4(9),5,7,12,14,16(22)-hexaen-13-ol], in test [1], the Ki is 11 nM. Still for that read-out and setting: next, `CN1CC[C@]23c4c5ccc(O)c4O[C@H]2c2ncc(-c4ccc(Cl)cc4Cl)cc2C[C@H]3C1C5` [6-(2,4-dichlorophenyl)-19-methyl-(2R,10R)-11-oxa-8,19-diazahexacyclo[10.9.1.01,10.02,18.04,9.016,22]docosa-4(9),5,7,12,14,16(22)-hexaen-13-ol]: 1.1 nM.

The values are drawn from BindingDB's records for doi:10.1021/jm030311v (Southern Research Institute, 2004).
